Results taken from ChEMBL document CHEMBL1153055, “Synthesis and evaluation of 5-benzylidene(thio)barbiturate-beta-D-glycosides as mushroom tyrosinase inhibitors” (Bioorg Med Chem Lett, 2009).
pIC50: −log10 of the molar value. Calls of active or inactive are those of the source. The calls are words filed in the database; no cut-off is given here.

These molecules were tested against T1, Tyrosinase (Agaricus bisporus, UniProt O42713) (assay: Inhibition of diphenolase activity of mushroom tyrosinase). Details: not given.
T1 sequence (O42713 whole entry): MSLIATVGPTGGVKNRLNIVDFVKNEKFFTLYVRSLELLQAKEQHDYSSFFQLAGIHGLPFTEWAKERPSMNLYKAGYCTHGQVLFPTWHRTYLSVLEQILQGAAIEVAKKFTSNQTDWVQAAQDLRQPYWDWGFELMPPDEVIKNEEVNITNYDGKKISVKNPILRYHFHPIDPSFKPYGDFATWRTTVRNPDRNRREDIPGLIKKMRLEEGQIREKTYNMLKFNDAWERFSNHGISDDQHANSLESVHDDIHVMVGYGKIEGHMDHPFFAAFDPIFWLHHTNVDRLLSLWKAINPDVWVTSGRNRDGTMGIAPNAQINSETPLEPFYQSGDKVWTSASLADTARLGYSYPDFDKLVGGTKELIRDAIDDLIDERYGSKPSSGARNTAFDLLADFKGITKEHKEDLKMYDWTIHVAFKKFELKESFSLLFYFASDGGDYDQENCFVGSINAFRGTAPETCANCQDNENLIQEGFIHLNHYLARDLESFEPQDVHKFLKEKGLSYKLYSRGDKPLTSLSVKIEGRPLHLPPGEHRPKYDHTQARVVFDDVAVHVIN

`CC(=O)OC[C@H]1O[C@@H](Oc2ccc(C=C3C(=O)NC(=O)NC3=O)cc2)[C@H](OC(C)=O)[C@H](OC(C)=O)[C@@H]1OC(C)=O` and `CC(=O)OC[C@H]1O[C@@H](Oc2ccc(C=C3C(=O)NC(=O)NC3=O)cc2)[C@H](OC(C)=O)[C@@H](OC(C)=O)[C@@H]1OC(C)=O` are within 0.2 log units of each other in pIC50: 2.82 for the first, 2.90 for the second.

Compared with `CC(=O)OC[C@H]1O[C@@H](Oc2ccc(C=O)c(O)c2)[C@H](OC(C)=O)[C@@H](OC(C)=O)[C@@H]1OC(C)=O`, `CC(=O)OC[C@H]1O[C@@H](Oc2ccc(C=O)cc2O)[C@H](OC(C)=O)[C@@H](OC(C)=O)[C@@H]1OC(C)=O` is higher in pIC50: < 2.52 for the first, 3.37 for the second.

`CC(=O)OC[C@H]1O[C@@H](Oc2ccccc2C=O)[C@H](OC(C)=O)[C@@H](OC(C)=O)[C@@H]1OC(C)=O` and `CC(=O)OC[C@H]1O[C@@H](Oc2cccc(C=O)c2)[C@H](OC(C)=O)[C@@H](OC(C)=O)[C@@H]1OC(C)=O` cannot be ordered by pIC50: < 2.52 for the first, < 2.52 for the second.

First: CC(=O)OC[C@H]1O[C@@H](Oc2ccc(C=O)cc2)[C@H](OC(C)=O)[C@H](OC(C)=O)[C@@H]1OC(C)=O
Second: CC(=O)OC[C@H]1O[C@@H](Oc2ccc(C=C3C(=O)NC(=S)NC3=O)cc2)[C@H](OC(C)=O)[C@@H](OC(C)=O)[C@@H]1OC(C)=O
The pIC50 of the first is 0.53 log units lower: 3.11 for the first, 3.64 for the second.

Compared with `CC(=O)OC[C@H]1O[C@@H](Oc2ccccc2C=C2C(=O)NC(=O)NC2=O)[C@H](OC(C)=O)[C@@H](OC(C)=O)[C@@H]1OC(C)=O`, `CC(=O)OC[C@H]1O[C@@H](Oc2ccccc2C=C2C(=O)NC(=S)NC2=O)[C@H](OC(C)=O)[C@@H](OC(C)=O)[C@@H]1OC(C)=O` is higher in pIC50: < 2.52 for the first, 3.37 for the second.

Going from `CC(=O)OC[C@H]1O[C@@H](Oc2ccc(C=C3C(=O)NC(=O)NC3=O)c(O)c2)[C@H](OC(C)=O)[C@@H](OC(C)=O)[C@@H]1OC(C)=O` to `CC(=O)OC[C@H]1O[C@@H](Oc2ccc(C=C3C(=O)NC(=S)NC3=O)c(O)c2)[C@H](OC(C)=O)[C@@H](OC(C)=O)[C@@H]1OC(C)=O`, the pIC50 rises from 2.76 to 3.55 (0.79 log units).

`O=C1NC(=S)NC(=O)C1=Cc1ccc(O[C@@H]2O[C@H](CO)[C@@H](O)[C@@H](O)[C@H]2O)cc1` and `O=C1NC(=O)C(=Cc2ccc(O[C@@H]3O[C@H](CO)[C@@H](O)[C@@H](O)[C@H]3O)cc2)C(=O)N1` are within 0.2 log units of each other in pIC50: 2.94 for the first, 2.79 for the second.

Going from `CC(=O)OC[C@H]1O[C@@H](Oc2cccc(C=C3C(=O)NC(=S)NC3=O)c2)[C@H](OC(C)=O)[C@@H](OC(C)=O)[C@@H]1OC(C)=O` to `CC(=O)OC[C@H]1O[C@@H](Oc2cccc(C=C3C(=O)NC(=O)NC3=O)c2)[C@H](OC(C)=O)[C@@H](OC(C)=O)[C@@H]1OC(C)=O`, the pIC50 falls from 3.06 to < 2.52. The first is the more potent here.

Going from `CC(=O)OC[C@H]1O[C@@H](Oc2ccc(C=C3C(=O)NC(=O)NC3=O)cc2O)[C@H](OC(C)=O)[C@@H](OC(C)=O)[C@@H]1OC(C)=O` to `CC(=O)OC[C@H]1O[C@@H](Oc2ccc(C=C3C(=O)NC(=S)NC3=O)cc2O)[C@H](OC(C)=O)[C@@H](OC(C)=O)[C@@H]1OC(C)=O`, the pIC50 rises from 3.89 to 4.30 (0.41 log units). The second is the more potent here.

Molecule `CC(=O)OC[C@H]1O[C@@H](Oc2ccc(C=C3C(=O)NC(=S)NC3=O)cc2)[C@H](OC(C)=O)[C@H](OC(C)=O)[C@@H]1OC(C)=O` has a pIC50 of 3.47.

These molecules were tested against T2, Tyrosinase (Agaricus bisporus) (UniProt O42713) (assay: Irreversible inhibition of mushroom tyrosinase assessed as oxidation of L-DOPA at 0.8 mmol/L […]). Details: not given.
T2 sequence (whole entry): T1 sequence (O42713 whole entry)
Outline: (§1)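 Mushroom tyrosinase was run with L-DOPA as substrate. Enzyme concentration was varied at fixed inhibitor levels of 0, 0.5, 0.8 and 1.0 mmol/L. Rate (V) was plotted against enzyme concentration [E] for each inhibitor level to judge whether inhibition was reversible or irreversible.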

In the case of `CC(=O)OC[C@H]1O[C@@H](Oc2ccc(C=C3C(=O)NC(=O)NC3=O)cc2O)[C@H](OC(C)=O)[C@@H](OC(C)=O)[C@@H]1OC(C)=O`, the inhibition was “Active”.

The molecules below were run against T2, Tyrosinase (Agaricus bisporus) (assay: Irreversible inhibition of mushroom tyrosinase assessed as oxidation of L-DOPA at 1 mmol/L […]). Details: not given.
Outline: as §1

With `CC(=O)OC[C@H]1O[C@@H](Oc2ccc(C=C3C(=O)NC(=S)NC3=O)cc2O)[C@H](OC(C)=O)[C@@H](OC(C)=O)[C@@H]1OC(C)=O` the inhibition was “Active”.

What follows are molecules tested against T2, Tyrosinase (Agaricus bisporus). Details: 0.5 mmol/L.

`CC(=O)OC[C@H]1O[C@@H](Oc2ccc(C=O)cc2O)[C@H](OC(C)=O)[C@@H](OC(C)=O)[C@@H]1OC(C)=O` was tested, and the inhibition was “Active”.
